Assay results reported in ChEMBL document CHEMBL1145855, “Computer-aided selection of potential antihypertensive compounds with dual mechanism of action” (J Med Chem, 2003).

Key:
[1] = molecular target: Angiotensin-converting enzyme (Homo sapiens, UniProt P12821); assay: Inhibitory activity against Angiotensin I converting enzyme (ACE) from human blood serum
[2] = molecular target: T1, Angiotensin-converting enzyme (Rattus norvegicus, UniProt P47820); assay: Inhibitory activity against Angiotensin I converting enzyme (ACE) from rat cortex brain membrane
T1 sequence (P47820 whole entry): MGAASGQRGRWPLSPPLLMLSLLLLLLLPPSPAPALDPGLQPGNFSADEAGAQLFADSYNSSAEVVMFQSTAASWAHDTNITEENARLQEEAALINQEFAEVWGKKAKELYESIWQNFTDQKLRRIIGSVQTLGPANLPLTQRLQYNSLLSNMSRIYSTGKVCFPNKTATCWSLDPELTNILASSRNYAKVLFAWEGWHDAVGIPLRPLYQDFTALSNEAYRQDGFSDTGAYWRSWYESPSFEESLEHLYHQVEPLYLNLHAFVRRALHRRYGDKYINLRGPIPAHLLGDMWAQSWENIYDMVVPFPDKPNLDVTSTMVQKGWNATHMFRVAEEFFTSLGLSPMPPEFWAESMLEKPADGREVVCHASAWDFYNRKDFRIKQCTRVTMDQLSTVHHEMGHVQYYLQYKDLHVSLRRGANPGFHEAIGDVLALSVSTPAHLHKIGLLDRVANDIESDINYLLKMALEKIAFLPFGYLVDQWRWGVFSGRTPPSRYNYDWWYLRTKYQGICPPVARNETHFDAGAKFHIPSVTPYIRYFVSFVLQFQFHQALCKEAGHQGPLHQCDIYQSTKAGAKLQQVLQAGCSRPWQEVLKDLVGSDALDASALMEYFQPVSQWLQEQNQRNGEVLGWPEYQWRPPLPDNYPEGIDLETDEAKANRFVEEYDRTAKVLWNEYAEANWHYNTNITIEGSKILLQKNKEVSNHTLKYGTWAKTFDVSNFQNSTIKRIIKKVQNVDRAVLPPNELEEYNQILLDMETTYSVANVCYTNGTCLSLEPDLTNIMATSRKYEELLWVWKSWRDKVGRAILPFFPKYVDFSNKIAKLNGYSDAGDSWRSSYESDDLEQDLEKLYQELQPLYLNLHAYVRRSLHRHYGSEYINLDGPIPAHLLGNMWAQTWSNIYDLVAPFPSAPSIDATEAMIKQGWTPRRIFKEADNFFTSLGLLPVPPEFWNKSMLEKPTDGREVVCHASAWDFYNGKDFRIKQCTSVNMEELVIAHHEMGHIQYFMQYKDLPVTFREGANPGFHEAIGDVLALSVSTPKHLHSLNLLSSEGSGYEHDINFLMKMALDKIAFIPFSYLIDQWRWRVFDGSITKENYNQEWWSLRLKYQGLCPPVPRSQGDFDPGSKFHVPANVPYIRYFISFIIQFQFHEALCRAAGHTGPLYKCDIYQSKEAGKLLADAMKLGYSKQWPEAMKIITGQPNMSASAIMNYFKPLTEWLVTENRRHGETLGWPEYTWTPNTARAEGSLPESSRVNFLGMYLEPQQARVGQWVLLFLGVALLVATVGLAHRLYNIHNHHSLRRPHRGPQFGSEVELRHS
Method in brief: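 Enzyme source was human serum (diluted 1:5) or rat cortex brain membrane suspension, in 70 mM potassium phosphate pH 8.3 with 300 mM NaCl. Compound (10^-3 to 10^-8 M) preincubated 20 min at 37 °C, then 25 µM Hip-His-Leu added for 120 min; stopped with NaOH.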

[3] = molecular target: T2, Neprilysin (Rattus norvegicus, UniProt P07861); assay: Inhibitory activity against neutral endopeptidase (NEP) from rat cortex brain membrane
T2 sequence (P07861 whole entry): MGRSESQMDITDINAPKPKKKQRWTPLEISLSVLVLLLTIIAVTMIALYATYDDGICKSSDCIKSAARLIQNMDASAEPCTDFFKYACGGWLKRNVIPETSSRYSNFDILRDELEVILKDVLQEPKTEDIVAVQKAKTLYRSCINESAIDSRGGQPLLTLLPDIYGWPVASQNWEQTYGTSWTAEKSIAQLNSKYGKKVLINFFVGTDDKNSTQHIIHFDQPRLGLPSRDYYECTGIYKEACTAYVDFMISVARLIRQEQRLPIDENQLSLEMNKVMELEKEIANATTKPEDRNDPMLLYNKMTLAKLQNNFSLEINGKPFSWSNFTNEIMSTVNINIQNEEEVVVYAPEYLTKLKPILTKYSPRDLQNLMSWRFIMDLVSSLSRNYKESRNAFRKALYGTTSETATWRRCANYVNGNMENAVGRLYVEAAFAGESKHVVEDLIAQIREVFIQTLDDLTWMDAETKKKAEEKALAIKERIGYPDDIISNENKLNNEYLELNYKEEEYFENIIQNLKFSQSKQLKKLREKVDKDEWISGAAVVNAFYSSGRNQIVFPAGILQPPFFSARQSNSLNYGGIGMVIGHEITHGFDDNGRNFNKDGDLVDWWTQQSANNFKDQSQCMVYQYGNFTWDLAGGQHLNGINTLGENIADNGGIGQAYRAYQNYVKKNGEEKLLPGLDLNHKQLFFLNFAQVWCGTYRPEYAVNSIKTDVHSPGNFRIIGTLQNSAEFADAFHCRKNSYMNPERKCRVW
Method in brief: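 Rat cortex brain membrane suspension in 50 mM Tris-HCl pH 7.5, with six to eight inhibitor concentrations (10^-2 to 10^-6 M). Preincubated 20 min at 37 °C, then Suc-Ala-Ala-Phe-MCA (20 µM final) added for 120-180 min at 37 °C; stopped with pH 4.0 acetate. Released 4-methylcoumarinyl-7-amine read at Ex 383/Em 455 nm; % inhibition versus control; IC50.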

[4] = molecular target: Neprilysin (Homo sapiens, UniProt P08473); assay: Inhibitory activity against neutral endopeptidase (NEP) from human blood serum
Method in brief: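 Human serum (diluted 1:5) as enzyme source, with the test compound at six to eight concentrations from 10^-2 to 10^-6 M, in 50 mM Tris-HCl pH 7.5. Preincubated 20 min at 37 °C. Suc-Ala-Ala-Phe-MCA added (20 µM final) and incubated 120-180 min at 37 °C. Stopped with 20 mM sodium acetate pH 4.0. Released 4-methylcoumarinyl-7-amine read at Ex 383/Em 455 nm. Percent inhibition taken against the no-inhibitor control; IC50 derived.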

[5] = molecular target: Angiotensin-converting enzyme (Bos taurus) (UniProt P12820); assay: Inhibitory activity of compound at 1*10e-4 M against Angiotensin I converting enzyme (ACE) from bovine kidney
Sequence of Angiotensin-converting enzyme (Bos taurus) (P12820 whole entry, looked up): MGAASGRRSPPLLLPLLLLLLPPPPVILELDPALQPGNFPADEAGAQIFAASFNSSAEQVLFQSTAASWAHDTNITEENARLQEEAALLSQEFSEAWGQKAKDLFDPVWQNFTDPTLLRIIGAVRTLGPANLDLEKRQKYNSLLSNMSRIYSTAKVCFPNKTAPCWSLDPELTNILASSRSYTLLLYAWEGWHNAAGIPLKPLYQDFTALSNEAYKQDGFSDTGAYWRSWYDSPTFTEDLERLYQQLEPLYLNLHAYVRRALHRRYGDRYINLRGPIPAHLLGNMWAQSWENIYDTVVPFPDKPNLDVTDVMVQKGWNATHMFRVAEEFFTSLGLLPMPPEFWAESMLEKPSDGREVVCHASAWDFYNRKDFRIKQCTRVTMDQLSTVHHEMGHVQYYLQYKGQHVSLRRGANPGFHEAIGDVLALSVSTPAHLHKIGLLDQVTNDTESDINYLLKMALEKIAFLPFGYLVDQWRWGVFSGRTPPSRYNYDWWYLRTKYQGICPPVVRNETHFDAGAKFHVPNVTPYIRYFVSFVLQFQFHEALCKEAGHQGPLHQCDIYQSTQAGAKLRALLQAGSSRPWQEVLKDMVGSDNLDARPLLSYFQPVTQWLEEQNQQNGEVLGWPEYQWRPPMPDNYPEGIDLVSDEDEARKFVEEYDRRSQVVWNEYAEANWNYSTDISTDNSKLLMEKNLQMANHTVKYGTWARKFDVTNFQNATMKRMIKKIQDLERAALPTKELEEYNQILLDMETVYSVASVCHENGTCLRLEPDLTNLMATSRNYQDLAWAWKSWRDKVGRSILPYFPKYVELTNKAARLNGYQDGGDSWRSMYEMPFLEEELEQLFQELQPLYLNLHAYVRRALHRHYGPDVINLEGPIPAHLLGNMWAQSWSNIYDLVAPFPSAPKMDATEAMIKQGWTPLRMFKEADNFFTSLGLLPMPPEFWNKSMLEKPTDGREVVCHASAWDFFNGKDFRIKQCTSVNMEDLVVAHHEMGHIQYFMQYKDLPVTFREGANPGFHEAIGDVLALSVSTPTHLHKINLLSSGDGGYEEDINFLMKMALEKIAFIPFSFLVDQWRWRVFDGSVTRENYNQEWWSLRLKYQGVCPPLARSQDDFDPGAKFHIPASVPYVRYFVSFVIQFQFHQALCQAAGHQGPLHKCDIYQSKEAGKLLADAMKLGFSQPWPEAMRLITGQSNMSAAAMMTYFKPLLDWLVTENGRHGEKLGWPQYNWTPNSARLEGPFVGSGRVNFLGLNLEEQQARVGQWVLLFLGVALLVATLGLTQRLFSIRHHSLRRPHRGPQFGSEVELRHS

Sequence of Neprilysin (Homo sapiens, UniProt P08473) (P08473 whole entry): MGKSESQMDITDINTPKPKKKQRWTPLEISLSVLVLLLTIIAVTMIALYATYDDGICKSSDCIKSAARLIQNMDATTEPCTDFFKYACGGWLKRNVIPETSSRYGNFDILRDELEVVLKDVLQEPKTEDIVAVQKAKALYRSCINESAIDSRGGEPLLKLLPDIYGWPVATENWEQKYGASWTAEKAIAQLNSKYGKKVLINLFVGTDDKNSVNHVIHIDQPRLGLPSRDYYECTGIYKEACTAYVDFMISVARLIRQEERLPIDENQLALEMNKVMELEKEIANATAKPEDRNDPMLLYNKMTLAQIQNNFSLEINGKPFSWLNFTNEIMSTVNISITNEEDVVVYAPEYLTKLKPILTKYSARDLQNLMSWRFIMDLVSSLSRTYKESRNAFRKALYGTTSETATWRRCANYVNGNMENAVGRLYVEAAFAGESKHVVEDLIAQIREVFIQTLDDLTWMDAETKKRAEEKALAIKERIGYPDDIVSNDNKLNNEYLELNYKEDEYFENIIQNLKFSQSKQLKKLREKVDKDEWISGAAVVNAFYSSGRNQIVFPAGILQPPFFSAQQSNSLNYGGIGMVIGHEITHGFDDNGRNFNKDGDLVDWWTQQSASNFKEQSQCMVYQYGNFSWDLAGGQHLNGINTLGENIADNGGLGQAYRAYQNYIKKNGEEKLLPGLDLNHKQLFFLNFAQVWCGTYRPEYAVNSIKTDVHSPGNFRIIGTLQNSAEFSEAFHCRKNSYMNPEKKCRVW
Sequence of Angiotensin-converting enzyme (Homo sapiens, UniProt P12821) (P12821 whole entry): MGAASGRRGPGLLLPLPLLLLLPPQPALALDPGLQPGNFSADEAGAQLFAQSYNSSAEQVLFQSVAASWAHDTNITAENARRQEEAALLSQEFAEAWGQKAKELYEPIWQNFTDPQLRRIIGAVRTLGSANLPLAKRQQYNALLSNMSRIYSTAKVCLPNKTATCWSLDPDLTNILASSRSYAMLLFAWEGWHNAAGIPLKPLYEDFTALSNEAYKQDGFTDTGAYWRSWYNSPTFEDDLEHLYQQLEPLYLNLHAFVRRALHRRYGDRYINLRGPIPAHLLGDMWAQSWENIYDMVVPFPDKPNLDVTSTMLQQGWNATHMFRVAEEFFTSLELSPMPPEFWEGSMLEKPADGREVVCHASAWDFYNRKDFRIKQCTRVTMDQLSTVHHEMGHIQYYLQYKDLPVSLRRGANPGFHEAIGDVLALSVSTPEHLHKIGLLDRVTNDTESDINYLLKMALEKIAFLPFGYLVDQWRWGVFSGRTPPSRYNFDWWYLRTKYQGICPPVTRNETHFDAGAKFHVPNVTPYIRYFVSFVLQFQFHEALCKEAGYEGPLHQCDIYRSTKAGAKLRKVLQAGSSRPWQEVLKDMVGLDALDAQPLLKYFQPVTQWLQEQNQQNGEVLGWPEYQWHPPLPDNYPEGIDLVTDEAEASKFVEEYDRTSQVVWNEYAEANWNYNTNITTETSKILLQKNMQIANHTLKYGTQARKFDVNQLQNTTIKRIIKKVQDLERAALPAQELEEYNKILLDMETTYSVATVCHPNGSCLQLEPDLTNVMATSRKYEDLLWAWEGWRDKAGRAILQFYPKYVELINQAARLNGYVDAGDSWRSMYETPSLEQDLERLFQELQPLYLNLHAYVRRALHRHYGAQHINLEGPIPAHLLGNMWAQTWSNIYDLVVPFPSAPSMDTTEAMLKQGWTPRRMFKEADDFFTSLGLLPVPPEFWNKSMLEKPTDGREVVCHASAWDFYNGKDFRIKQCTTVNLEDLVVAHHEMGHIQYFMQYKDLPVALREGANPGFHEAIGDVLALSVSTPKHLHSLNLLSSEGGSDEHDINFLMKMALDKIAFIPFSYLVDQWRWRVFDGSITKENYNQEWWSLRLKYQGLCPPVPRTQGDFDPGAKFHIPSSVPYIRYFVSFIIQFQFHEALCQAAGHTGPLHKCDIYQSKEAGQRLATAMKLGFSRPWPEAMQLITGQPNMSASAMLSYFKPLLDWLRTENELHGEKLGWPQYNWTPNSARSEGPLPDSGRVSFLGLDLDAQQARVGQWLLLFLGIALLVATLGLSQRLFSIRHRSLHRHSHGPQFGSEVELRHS

Row | Structure (SMILES) | IC50 [1] [µM] | IC50 [2] [µM] | IC50 [3] [µM] | IC50 [4] [µM] | inhibition [5] [%]
1 | CC(C)C[C@H](NP(=O)(O)O[C@@H]1O[C@@H](C)[C@H](O)[C@@H](O)[C@H]1O)C(=O)N[C@@H](Cc1c[nH]c2ccccc12)C(=O)O [PHOSPHORAMIDON] |  |  | 0.2 | 0.1 | 
2 | O=C(O)CCCNCP(=O)(O)CCc1ccccc1 | 100 | 100 | 2000 |  | 18

Now from value to compound, other results behind:

Row | IC50 [1] [µM] | IC50 [2] [µM] | IC50 [3] [µM] | IC50 [4] [µM] | Structure (SMILES) | inhibition [5] [%]
3 | 0.02 | 0.1 | 2000 |  | CC1CCCC(C(=O)O)N1C(=O)CCS (configuration not stated) | 
4 | 200 | 100 | 200 | 20 | CC(=O)SCC(C)C(=O)NCc1ccccc1 (configuration not stated) | 
5 | 2 | 1 | 200 | 20 | CC(=O)SCC(C)C(=O)Nc1ccccc1 (configuration not stated) | 
